# The source made the active and inactive calls. The calls are words filed in the database; no cut-off is given here.
# Legend:
# HCT-116 [1] = assay: Growth inhibition of human HCT116 cells at 5 uM after 96 hrs by MTS assay; assay type: functional, cell-based
# Procedure, shortened: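 HCT116 cells seeded at 3 × 10^4 cells/well in quadruplicate and left to attach overnight. Medium was replaced with fresh medium containing compound at 10 nM, 100 nM, 1 µM or 5 µM, then incubated 96 h at 37 °C in 5% CO2. MTS reagent was added for 1.5 h at 37 °C and absorbance read at 490 nm.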
# [2] = biological target: Histone deacetylase 1 (Homo sapiens) (UniProt Q13547); assay: Inhibition of HDAC1 in human HCT116 cells assessed as increase in histone H3 acetylation at 1 uM after 24 hrs by Western blot analysis; assay type: cell-based; conditions: HCT-116
# Chain of Histone deacetylase 1 (Homo sapiens) (Q13547 whole entry): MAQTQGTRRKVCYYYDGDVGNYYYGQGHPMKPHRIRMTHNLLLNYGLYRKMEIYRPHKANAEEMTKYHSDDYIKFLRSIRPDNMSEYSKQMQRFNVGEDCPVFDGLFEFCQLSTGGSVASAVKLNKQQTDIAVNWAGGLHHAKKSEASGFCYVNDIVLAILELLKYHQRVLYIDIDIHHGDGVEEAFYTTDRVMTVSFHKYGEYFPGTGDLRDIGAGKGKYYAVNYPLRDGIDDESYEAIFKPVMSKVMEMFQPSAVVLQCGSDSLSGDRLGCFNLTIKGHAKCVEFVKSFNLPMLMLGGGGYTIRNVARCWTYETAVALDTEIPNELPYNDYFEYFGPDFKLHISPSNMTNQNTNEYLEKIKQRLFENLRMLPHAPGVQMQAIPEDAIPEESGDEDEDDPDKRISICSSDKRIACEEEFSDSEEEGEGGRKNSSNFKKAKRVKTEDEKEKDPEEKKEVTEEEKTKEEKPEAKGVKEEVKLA
# Procedure, shortened: (§1)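 HCT116 cells treated 24 h with 10 nM, 100 nM or 1 µM compound, with DMSO as vehicle control. Acetylation of histone or α-tubulin was measured by Western blot of whole-cell lysates, detected with infrared dye-conjugated secondary antibodies and infrared scanning.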
# [3] = biological target: Histone deacetylase 1 (Homo sapiens) (UniProt Q13547); assay: Inhibition of HDAC1 from human HeLa nuclear extract after 1 hr by fluorimetric assay
# Procedure, shortened: (§2)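 Fluor de Lys fluorimetric deacetylase assay run per the kit protocol. Inhibitor, enzyme and substrate were incubated 1 h, then developer was added and incubated before reading. Recombinant HDAC1 or HDAC6 was tested at 1 µM inhibitor; HeLa nuclear extract served as the class 1/2 HDAC source. Analogue + substrate + developer was the signal control. Three experiments, each in triplicate; SD of triplicates.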
# [4] = biological target: Histone deacetylase 1 (Homo sapiens) (UniProt Q13547); assay: Inhibition of HDAC1 in human HCT116 cells assessed as increase in histone H3 acetylation at 10 nM after 24 hrs by Western blot analysis; assay type: cell-based; conditions: HCT-116; procedure, shortened: as §1
# [5] = biological target: T1, Protein deacetylase HDAC6 (Homo sapiens) (UniProt Q9UBN7); assay: Inhibition of recombinant HDAC6 at 1 uM after 1 hr by fluorimetric assay; procedure, shortened: as §2
# T1 sequence (whole entry): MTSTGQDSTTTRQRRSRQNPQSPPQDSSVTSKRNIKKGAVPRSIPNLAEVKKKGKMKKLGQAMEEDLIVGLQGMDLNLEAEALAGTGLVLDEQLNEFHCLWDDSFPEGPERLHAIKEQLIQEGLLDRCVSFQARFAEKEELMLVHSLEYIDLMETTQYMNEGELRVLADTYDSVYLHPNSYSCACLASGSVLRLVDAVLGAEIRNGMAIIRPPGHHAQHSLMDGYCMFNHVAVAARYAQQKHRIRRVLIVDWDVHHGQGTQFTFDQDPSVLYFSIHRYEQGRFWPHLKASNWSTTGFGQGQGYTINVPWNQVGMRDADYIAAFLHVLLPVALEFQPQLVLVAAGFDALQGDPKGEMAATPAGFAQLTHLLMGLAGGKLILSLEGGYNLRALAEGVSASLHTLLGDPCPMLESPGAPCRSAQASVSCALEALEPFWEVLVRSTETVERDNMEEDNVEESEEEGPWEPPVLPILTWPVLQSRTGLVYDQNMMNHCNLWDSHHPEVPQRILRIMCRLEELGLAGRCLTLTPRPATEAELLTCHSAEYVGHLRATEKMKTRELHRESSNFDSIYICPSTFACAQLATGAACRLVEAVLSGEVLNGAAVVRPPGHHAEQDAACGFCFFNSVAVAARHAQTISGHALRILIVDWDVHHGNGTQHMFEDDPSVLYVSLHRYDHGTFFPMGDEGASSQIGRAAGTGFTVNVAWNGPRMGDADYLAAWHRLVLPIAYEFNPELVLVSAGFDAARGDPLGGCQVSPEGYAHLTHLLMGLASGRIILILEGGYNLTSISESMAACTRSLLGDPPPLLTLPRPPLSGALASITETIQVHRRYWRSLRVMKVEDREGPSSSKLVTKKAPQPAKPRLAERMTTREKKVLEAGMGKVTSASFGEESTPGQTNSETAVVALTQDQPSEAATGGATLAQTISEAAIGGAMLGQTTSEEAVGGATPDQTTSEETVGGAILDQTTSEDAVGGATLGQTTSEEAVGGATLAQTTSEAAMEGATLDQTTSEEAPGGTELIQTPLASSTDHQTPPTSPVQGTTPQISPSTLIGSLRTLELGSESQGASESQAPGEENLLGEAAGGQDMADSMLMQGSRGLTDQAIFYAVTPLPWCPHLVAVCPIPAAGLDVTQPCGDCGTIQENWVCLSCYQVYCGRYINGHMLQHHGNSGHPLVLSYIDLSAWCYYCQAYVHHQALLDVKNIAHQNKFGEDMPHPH
# [6] = biological target: T1, Protein deacetylase HDAC6 (Homo sapiens); assay: Inhibition of HDAC6 in human HCT116 cells assessed as increase in alpha tubulin acetylation at 0.01 to 1 uM after 24 hrs by Western blot analysis; assay type: cell-based; conditions: HCT-116; procedure, shortened: as §1
# [7] = biological target: T1, Protein deacetylase HDAC6 (Homo sapiens); assay: Inhibition of recombinant human HDAC6 after 1 hr by fluorimetric assay
# [8] = biological target: Histone deacetylase 1 (Homo sapiens) (UniProt Q13547); assay: Inhibition of recombinant HDAC1 at 1 uM after 1 hr by fluorimetric assay; procedure, shortened: as §2
# [9] = biological target: Histone deacetylase 1 (Homo sapiens) (UniProt Q13547); conditions: HCT-116, 100 nM
# HCT-116 [10] = assay: Growth inhibition of human HCT116 cells after 96 hrs by MTS assay; assay type: functional; conditions: HCT-116, 96 h
# Procedure, shortened: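 HCT116 cells seeded at 3 × 10^4 cells/well in quadruplicate and allowed to attach overnight. Medium then replaced with fresh medium containing compound (10 nM, 100 nM, 1 µM, 5 µM). Cells incubated 96 h at 37 °C, 5% CO2. MTS reagent (CellTiter 96 One Solution) added for 1.5 h at 37 °C, then absorbance read at 490 nm. GI50 estimated from the growth curves.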
SMILES,growth inhibition (GI) (HCT-116 [1]),inhibition [2],inhibition [3],inhibition [4],inhibition [5] [%],inhibition [6],inhibition [7],inhibition [8],inhibition [9],GI50 (HCT-116 [10]) [nM]
CC(C)[C@@H]1NC(=O)[C@]2(C)CSC(=N2)c2csc(n2)CNC(=O)C[C@@H](/C=C/CCSCc2cccs2)OC1=O,Active,Active,Active,inactive,50,inactive,Active,80%,,
CCCCCCCC(=O)SCC/C=C/[C@@H]1CC(=O)NCc2nc(cs2)C2=N[C@@](C)(CS2)C(=O)N[C@@H](C(C)C)C(=O)O1 [LARGAZOLE],,,Active,inactive,50,inactive,Active,Active,Active,10
CC(C)[C@@H]1NC(=O)[C@]2(C)CSC(=N2)c2csc(n2)CNC(=O)C[C@@H](/C=C/CCSCc2ccccn2)OC1=O,,Active,Active,inactive,50,inactive,Active,80%,,1000
CC(C)[C@@H]1NC(=O)[C@]2(C)CSC(=N2)c2csc(n2)CNC(=O)C[C@@H](/C=C/CCSCc2ccccc2O)OC1=O,Active,,Active,inactive,50,inactive,Active,30%,,

# Source: ChEMBL document CHEMBL1914325, “Largazole and analogues with modified metal-binding motifs targeting histone deacetylases: synthesis and biological evaluation” (2011)
